Most compounds without a hit are left out; they make up all but 9.4% or so of the library.
Mdm2-MdmX inh – human Mdm2/MdmX binding inhibition; O15151+Q00987; SaOS-2 split-luciferase Mdm2/MdmX complementation, luminescence; inhibition, % at 8 µM; actives 3% (n = 330,000);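 active means inhibition of at least 50% at 8 µM in the primary screen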
Target sequence (O15151 whole entry, looked up): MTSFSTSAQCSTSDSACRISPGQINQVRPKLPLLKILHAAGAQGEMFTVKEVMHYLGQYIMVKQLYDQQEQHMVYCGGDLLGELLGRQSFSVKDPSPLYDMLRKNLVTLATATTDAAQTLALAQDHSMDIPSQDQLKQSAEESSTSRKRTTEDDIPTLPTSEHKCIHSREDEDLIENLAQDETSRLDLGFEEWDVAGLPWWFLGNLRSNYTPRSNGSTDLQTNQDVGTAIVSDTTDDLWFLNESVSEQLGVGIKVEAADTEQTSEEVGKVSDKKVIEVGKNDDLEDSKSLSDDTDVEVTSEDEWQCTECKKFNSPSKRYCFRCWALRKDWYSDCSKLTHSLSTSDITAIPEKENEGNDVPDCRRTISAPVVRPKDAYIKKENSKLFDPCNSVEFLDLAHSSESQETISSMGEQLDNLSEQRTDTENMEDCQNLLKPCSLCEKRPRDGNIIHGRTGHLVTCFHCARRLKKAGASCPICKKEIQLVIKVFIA
Target sequence (Q00987 whole entry, looked up): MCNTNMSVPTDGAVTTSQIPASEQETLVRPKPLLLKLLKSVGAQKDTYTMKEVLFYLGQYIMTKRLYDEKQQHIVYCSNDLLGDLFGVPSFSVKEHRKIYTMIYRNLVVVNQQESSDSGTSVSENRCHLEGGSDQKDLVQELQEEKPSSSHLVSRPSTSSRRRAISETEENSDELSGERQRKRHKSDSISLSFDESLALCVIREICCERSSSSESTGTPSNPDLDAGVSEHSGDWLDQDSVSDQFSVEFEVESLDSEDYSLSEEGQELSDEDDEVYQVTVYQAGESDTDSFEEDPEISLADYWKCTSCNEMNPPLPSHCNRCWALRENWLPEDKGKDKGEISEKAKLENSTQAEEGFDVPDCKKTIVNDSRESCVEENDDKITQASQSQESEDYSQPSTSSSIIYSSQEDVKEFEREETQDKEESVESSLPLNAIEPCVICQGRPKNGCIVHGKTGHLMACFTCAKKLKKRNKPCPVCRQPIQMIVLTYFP
CSC inhib – cancer stem cell inhibition; actives 1.1% (n = 300,000); inhibition, % at 7.5 µM; cancer stem cell-like cells viability, luminescence; in the data active means inhibition above about 75%; inconclusive means no clear call, values can overlap the other calls; tested in HMLE shEcad cells
L major viab – inhibitors of Leishmania major promastigote growth | actives 9% (n = 200,000) | Leishmania major promastigotes, resazurin fluorescence viability | inhibition, % at 10 µM; in the data active means inhibition above about 50%;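 further: promastigotes grown with compound for 44 hours at 28 °C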
Beta cell apopt – beta cell apoptosis inhibition; protection from apoptosis, % (concentration not given with the values); INS-1E cytokine-induced death, ATP luminescence, 48 h; percent of positive-control rescue, neutral wells zero; actives 0.8% (n = 300,000);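 active means Every replicate reaches about 75%, or at least half do and their mean reaches it too, limit read from the data; inconclusive means At least half of replicates reach the limit but their mean does not; inactive means Under half of replicates reach the limit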;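 further: 0% = cytokine-treated negative control wells and 100% = positive control rescue; higher means more ATP so stronger rescue from cytokine killing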
T cruzi inh – T. cruzi replication inhibition; T. cruzi beta-gal in NIH3T3, luminescence, 90 h; inhibition, % (no concentration beside the values); actives 1.4% (n = 300,000); AID 1885;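 active means mean inhibition across valid replicates above about 55%, limit read from the data; inconclusive means mean below that limit but half or more replicates reach it; inactive means mean below it, under half of replicates reach it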;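 further: signal also drops with host cell toxicity which is not excluded here; 0% = plate median of DMSO wells and 100% = zero luminescence signal; higher percent means less beta-gal luminescence so fewer parasites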
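System: NIH/3T3 fibroblasts plus reporter T. cruzi. Medium: DMEM plus 2% FBS. Probe or stimulus: 5000 reporter trypomastigotes per well. Compound: single 50 nL compound addition per well in DMSO. Incubation: co-culture of at least 90 h after 3 h attachment. Detection: GalScreen β-gal luminescence, detergent lysis, 60 min. Evaluation: parasite load inhibition, %.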
SKKanGAS inh – blocks kanamycin growth of S. pyogenes SKKanGAS strain; actives 1.3% (n = 300,000); inhibition, % at 7.5 µM; AID 1662; BacTiter-Glo, 6 h;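 active means mean replicate score, as percent of positive control median, at least 50; inconclusive means mean below 50 but one replicate at or above 50; inactive means mean and every replicate below 50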;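 further: strain carries kanamycin resistance gene driven by streptokinase promoter and grows in 40 µg/ml kanamycin; loss of luminescence reflects streptokinase promoter inhibition or plain growth inhibition; 0% = median of DMSO wells and 100% = positive control at its reference dose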
The depositor's hits bear a star; ? = inconclusive; · = no result given.

SMILES	Mdm2-MdmX inh	CSC inhib	L major viab	Beta cell apopt	T cruzi inh	SKKanGAS inh
CCN(CC)c1ccc(/C=C2/SC(=O)N(C(C)C)C2=O)o1	·	·	99*	·	38	-12
O=C1CC(NS(=O)(=O)c2cc(F)ccc2F)CN1c1ccc2c(c1)OCCO2 (stereo unspecified)	-18	·	·	-2	-5	20
CN1/C(=C\C(=O)C[n+]2cccc(Br)c2)C(C)(C)c2ccccc21	16	19	2	100*	-14	1
O=C1CC(c2ccccc2)CC2=C1C(c1ccccn1)Nc1ccccc1N2 (stereo unspecified)	14	-4	20	-3	1	-2
CCC(NC(=O)CNC(=O)c1ccc2c(c1)OCO2)c1ccc(Br)cc1 (stereo unspecified)	6	·	·	·	·	·
Cc1nn(-c2ccccc2)c(C)c1/C=N/NC(=O)c1cc(-c2ccc(Br)s2)[nH]n1	49	76*	56*	31	5	51*
COC(=O)[C@@]1(Cc2ccc(OC)cc2)[C@H]2c3cc(C(=O)N4CCCC4)n(Cc4ccc(C)o4)c3C[C@H]2CN1C(=O)c1ccccc1	·	·	53*	·	·	·
COc1cc(NC(=O)c2ccc(S(=O)(=O)N(C)c3ccccc3OC)cc2)cc(OC)c1	28	-2	·	4	·	·
COc1ccc(NC(=O)c2ccc(COc3ccccc3OC)o2)cc1OC	4	8	-1	-1	-9	-4
Cc1occc(=O)c1OC(=O)Nc1ccc(Cl)c(Cl)c1	·	38	-2	106*	·	·
CCCCCC1CCC(c2n[nH]c(=S)n2C)CC1 (stereo unspecified)	-10	31	10	12	70*	6
Cc1ccc(N(C(=O)CS(=O)CC(=O)Nc2ccc(F)cc2)C(C)C(=O)NC(C)(C)C)cc1 (stereo unspecified)	10	13	·	3	10	-2
COc1cc(Cc2cc(N)nc(N)n2)cc(OC)c1OC	12	-9	·	-3	-14	71*
COc1cc(CN(C2CCCCC2)S(=O)(=O)c2ccc(S(=O)(=O)N(C)C3CCCCC3)cc2)cc(OC)c1OC	27	17	93*	18	50	5
Cc1ccc2nc(-c3ccccc3O)c(Nc3ccc4c(c3)OCCO4)n2c1	-1	-3	13	13	50	4
COc1cccc(/C(C)=N/N=C(\C)c2cccc(OC)c2)c1	-65	-17	·	-8	-13	23
CC1CCN(S(=O)(=O)c2ccc(NC(=O)c3ccncc3)cc2)CC1	2	-1	·	13	4	-2
CCc1ccc(OCCCCCn2ccnc2)cc1	0	25	·	3	38	1
O=C(NNC(=O)C(Cl)Cl)c1cnn(-c2ccccc2)c1C(F)(F)F	-36	10	·	2	-12	6
COc1ccc(NC(=O)CS(=O)(=O)c2ccccc2Cl)cc1	-21	·	·	·	-11	-4
CCN(Cc1ccc(C#CCCO)cc1)CC1CCCN(CCc2cccc(F)c2)C1 (stereo unspecified)	27	12	·	6	64*	-1
Cc1nn(-c2ccccn2)c2nc(-c3cccs3)cc(C(=O)NCc3ccco3)c12	20	11	53*	4	10	11
O=C(O)c1cccnc1SC1CC(=O)N(c2ccccc2)C1=O (stereo unspecified)	5	·	·	0	-10	-1
Cc1ccc(C(C)C)cc1OCCOCCN1CCCC1	-3	35	100*	-3	44	-2
Cc1cc(N2CCOCC2)nc2ccc(NC(=S)N3CCCCC3C)cc12 (stereo unspecified)	-9	36	85*	3	42	8
SMILES	Mdm2-MdmX inh	CSC inhib	L major viab	Beta cell apopt	T cruzi inh	SKKanGAS inh
NC(=O)COc1c(-c2ccc(Br)o2)oc2ccccc2c1=O	15	0	·	7	15	0
CCn1c(=O)cc(SCC(=O)N2CCN(C3CCCCC3)CC2)c2ccccc21	41	·	51*	-10	28	-11
CC(C)CC(=O)Nc1cccc(NC(=O)CC(C)C)n1	-19	-5	52*	-3	-6	4
COc1ccc(C(=O)Nc2nc3ccccc3s2)cc1OC	-136	-4	69*	2	-4	6
CCOCCCn1c(=O)c2ccccc2n2c(=S)[nH]nc12	-11	4	·	1	-4	-4
FC(F)(F)c1cccc(NC(=S)NC2CCCC2)c1	10	·	74*	2	-15	8
Cc1csc2ncnc(N3CCN(C(=O)Nc4ccc(OC(F)(F)F)cc4)CC3)c12	32	44	·	-7	9	9
CCCCCOP(=O)(OCCCCC)C1(NS(=O)(=O)c2ccccc2)C=CC(=O)c2ccccc21 (stereo unspecified)	29	-11	100*	13	4	25
CCC(=O)Nc1ccc(C(=O)OCc2ccccc2Cl)cc1	-87	11	-16	6	61*	7
Cc1ccc(S(=O)(=O)Nc2ccc3c(c2)n(C)c(=O)n3C)cc1	37	-7	·	-6	-16	1
Cc1cc(N/N=C/c2ccc(O)cc2O)nc(-n2nc(C)cc2C)n1	·	29	100*	99*	60*	-7
COc1cccc(NC(=O)C(OC(=O)c2cnc(C)cn2)c2ccccc2)c1 (stereo unspecified)	-10	-14	·	·	-8	-1
CCCCn1c(=N)n(CC(O)COc2ccccc2)c2ccccc21 (stereo unspecified)	49	4	55*	·	-6	1
CCc1ccc(NC(=O)Nc2ccsc2C(=O)OC)cc1	12	-11	·	4	1	21
CSc1ccccc1NC(=O)C1=COCCO1	20	-8	·	·	-1	13
CCN(CC)S(=O)(=O)c1cc(NS(=O)(=O)c2cccc(C(=O)O)c2)ccc1C	-15	6	-5	-4	-18	-20
O=C(c1ccc(Cl)cc1)N1CCC(C(=O)N2CCN(c3ncccn3)CC2)CC1	-3	·	·	-6	·	·
Cc1cc(C(=O)NC2CCCc3c2cnn3-c2ccc(C)c(C)c2)no1 (stereo unspecified)	3	6	·	6	-5	1
CCOC(=O)c1c(NC(=O)C[n+]2ccc(Cc3ccccc3)cc2)sc(C)c1C	27	-8	53*	78*	59*	-4
CCN(c1ccccc1)S(=O)(=O)c1ccc(C(=O)NCC(c2cccs2)N(C)C)cc1 (stereo unspecified)	1	16	90*	5	7	3
Clc1ccc2nc(-c3ccccn3)c(Nc3ccc4c(c3)OCO4)n2c1	·	22	100*	1	35	92*
COc1ccc(C(Nc2cc(C)ccn2)c2ccc3ccc(C)nc3c2O)cc1 (stereo unspecified)	43	25	·	-28	59*	61*
NC(=O)c1c(-c2ccc(Cl)cc2Cl)csc1NC(=O)Cc1ccccc1	·	5	47	96*	5	10
